Here are results for one compound from ChEMBL document CHEMBL4371071, “Muscarinic agonist, (±)-quinuclidin-3-yl-(4-fluorophenethyl)(phenyl)carbamate: High affinity, but low subtype selectivity for human M1 - M5 muscarinic acetylcholine receptors” (Bioorg Med Chem Lett, 2019).

In test [1] the target is T1, Muscarinic acetylcholine receptor M1 (Homo sapiens, UniProt P11229).
T1 sequence (P11229 whole entry): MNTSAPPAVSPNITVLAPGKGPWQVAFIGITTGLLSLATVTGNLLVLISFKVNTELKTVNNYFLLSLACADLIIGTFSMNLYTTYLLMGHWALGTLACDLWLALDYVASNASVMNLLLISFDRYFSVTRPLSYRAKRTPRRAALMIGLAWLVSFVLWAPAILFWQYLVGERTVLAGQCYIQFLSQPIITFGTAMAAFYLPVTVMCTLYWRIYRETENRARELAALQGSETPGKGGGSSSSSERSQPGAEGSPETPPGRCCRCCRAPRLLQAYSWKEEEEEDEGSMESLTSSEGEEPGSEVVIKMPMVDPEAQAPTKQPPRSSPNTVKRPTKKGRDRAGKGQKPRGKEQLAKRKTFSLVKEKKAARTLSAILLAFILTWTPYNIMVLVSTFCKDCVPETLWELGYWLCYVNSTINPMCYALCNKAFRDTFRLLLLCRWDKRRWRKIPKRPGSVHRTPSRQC
Kind of test: Displacement of [3H]NMS from human M1 AChR expressed in CHO cell membranes after 1 to 2 hrs by liquid scintillation spectrometry method. Format: cell-based.

The target in test [2] is T2, Muscarinic acetylcholine receptor M2 (Homo sapiens, UniProt P08172).
T2 sequence (P08172 whole entry): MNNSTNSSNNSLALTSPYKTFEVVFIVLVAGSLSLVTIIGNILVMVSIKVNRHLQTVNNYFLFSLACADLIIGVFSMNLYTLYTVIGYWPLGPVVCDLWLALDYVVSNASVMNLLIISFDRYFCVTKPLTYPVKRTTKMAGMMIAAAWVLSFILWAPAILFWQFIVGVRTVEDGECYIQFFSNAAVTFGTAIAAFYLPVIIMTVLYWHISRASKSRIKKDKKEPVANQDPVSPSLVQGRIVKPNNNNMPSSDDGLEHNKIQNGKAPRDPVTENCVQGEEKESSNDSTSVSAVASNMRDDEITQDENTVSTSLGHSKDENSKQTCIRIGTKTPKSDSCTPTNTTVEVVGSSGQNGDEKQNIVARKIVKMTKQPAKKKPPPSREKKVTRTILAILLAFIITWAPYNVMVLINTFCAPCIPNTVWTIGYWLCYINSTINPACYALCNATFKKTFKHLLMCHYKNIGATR
Kind of test: Displacement of [3H]NMS from human M2 AChR expressed in CHO cell membranes after 1 to 2 hrs by liquid scintillation spectrometry method. The method, boiled down:
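CHO membranes expressing the human subtype (20 µg protein/well) with 0.3 nM [3H]NMS and analog (1 nM–100 µM) in 50 mM Tris-HCl pH 7.4, 2 h at 25 °C. […] Filtered on GF/B, washed, counted by scintillation. IC50 taken from curves to give Ki; three independent experiments in duplicate.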
Background: Loss of bound radioactivity is the signal in a displacement assay; it reports binding, not function.

Test [3] has as its target T3, Muscarinic acetylcholine receptor M2 (Homo sapiens) (UniProt P08172).
T3 sequence (whole entry): T2 sequence (P08172 whole entry)
The test is described as follows: Displacement of [3H]NMS from human M2 AChR expressed in CHO cell membranes at 100 uM after 1 to 2 hrs by liquid scintillation spectrometry method relative to control. The method, boiled down:
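CHO membranes expressing the human subtype (20 µg protein/well) with 0.3 nM [3H]NMS and analog (1 nM–100 µM) in 50 mM Tris-HCl pH 7.4, 2 h at 25 °C. Filtered on GF/B, washed, counted by scintillation. IC50 taken from curves to give Ki; three independent experiments in duplicate.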

For test [4], the target named is T4, Muscarinic acetylcholine receptor M5 (Homo sapiens, UniProt P08912).
T4 sequence (P08912 whole entry): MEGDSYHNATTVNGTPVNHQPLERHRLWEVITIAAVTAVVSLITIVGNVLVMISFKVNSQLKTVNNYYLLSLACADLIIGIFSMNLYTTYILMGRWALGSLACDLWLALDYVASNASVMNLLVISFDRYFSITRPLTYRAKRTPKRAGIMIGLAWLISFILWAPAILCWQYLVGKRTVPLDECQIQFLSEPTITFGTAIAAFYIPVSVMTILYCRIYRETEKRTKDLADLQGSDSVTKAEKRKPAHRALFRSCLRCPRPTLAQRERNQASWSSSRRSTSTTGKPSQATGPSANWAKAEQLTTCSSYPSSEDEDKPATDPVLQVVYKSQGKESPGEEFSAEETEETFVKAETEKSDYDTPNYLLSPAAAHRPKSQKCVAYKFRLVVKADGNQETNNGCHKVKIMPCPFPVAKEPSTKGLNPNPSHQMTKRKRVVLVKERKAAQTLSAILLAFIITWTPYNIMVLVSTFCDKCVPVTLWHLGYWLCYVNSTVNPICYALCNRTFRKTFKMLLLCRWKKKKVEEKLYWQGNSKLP
Kind of test: Displacement of [3H]NMS from human M5 AChR expressed in CHO cell membranes after 1 to 2 hrs by liquid scintillation spectrometry method. In short, it runs like this: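 CHO membranes expressing human M5 (10 µg protein/well) with 0.3 nM [3H]NMS and analog (1 nM–100 µM) in 50 mM Tris-HCl pH 7.4, 2 h at 25 °C. Filtered on GF/B, counted by scintillation. IC50 converted to Ki; three independent experiments in duplicate.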

The target of test [5] is T5, Muscarinic acetylcholine receptor M5 (Homo sapiens) (UniProt P08912).
T5 sequence (whole entry): T4 sequence (P08912 whole entry)
The test is described as follows: Displacement of [3H]NMS from human M5 AChR expressed in CHO cell membranes at 100 uM after 1 to 2 hrs by liquid scintillation spectrometry method relative to control. The method, boiled down: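 CHO membranes expressing human M5 (10 µg protein/well) with 0.3 nM [3H]NMS and analog (1 nM–100 µM) in 50 mM Tris-HCl pH 7.4, 2 h at 25 °C. […] Filtered on GF/B, counted by scintillation. IC50 converted to Ki; three independent experiments in duplicate.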

Test [6] has as its target Muscarinic acetylcholine receptor (Rattus norvegicus) (UniProt P08482+P08483+P08485+P08911+P10980). The test is described as follows: Agonist activity at muscarinic acetylcholine receptor in superfused rat striatal slices assessed as augmentation of oxotremorine-induced [3H]DA release at 1 to 10 uM preincubated for 35 mins in presence of [3H]DA followed by oxotremorine addition and measured after 25 mins in presence of scopolamine by liquid scintillation spectroscopic method. Format: […]. The method, boiled down: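 Rat striatal slices (500 µm) in Krebs' buffer pH 7.4 at 34 °C for 60 min, with 0.1 µM [3H]DA over the final 30 min. Superfused at 0.6 mL/min with 10 µM nomifensine and 10 µM pargyline; 5-min fractions. Basal outflow taken over 15 min, then test agent 35 min, then 100 µM oxotremorine 25 min. Overflow = summed radioactivity minus basal, by scintillation; n = 4–10.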

Test [7] has as its target T6, Muscarinic acetylcholine receptor M1 (Homo sapiens) (UniProt P11229).
T6 sequence (whole entry): T1 sequence (P11229 whole entry)
To be noted: CHO, at 100 µM.

Activity calls are given as the source filed them. No cut-off for these calls is given here.

Take `O=C(OC1CN2CCC1CC2)N(CCc1ccc(F)cc1)c1ccccc1` (racemic): the Ki (in general, the dissociation constant of the complex between target and ligand, obtained from inhibition or displacement) in test [1] was determined as 2 nM; in test [2], 13 nM; in test [4], 1.8 nM. Further, the Imax in test [3] was determined as 100%; in test [5], 99.8%; in test [7], 99.9%. In addition, the result in test [6] was inactive.
